This is an account of results in ChEMBL document CHEMBL3785067, “Synthesis and evaluation of 4-hydroxyl aurone derivatives as multifunctional agents for the treatment of Alzheimer's disease” (Bioorg Med Chem, 2016).

Where only a bound is given, the exact number is not on record here.

One data set is filed under the species Homo sapiens. Put plainly: Selectivity ratio of IC50 for human recombinant MAO-A to IC50 for human recombinant MAO-B.
In data set [1] the target is T1, Amyloid-beta precursor protein (Homo sapiens, UniProt P05067). Put plainly: Inhibition of self-induced amyloid beta (1 to 42) (unknown origin) aggregation at 25 uM after 24 hrs by thioflavin-T fluorescence method. The procedure, abridged:
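HFIP-pretreated Aβ1-42 (25 µM final) incubated with compound (25 µM final) in 50 mM phosphate buffer pH 7.40 at 37 °C for 24 h. ThT (5 µM in 50 mM glycine-NaOH, pH 8.5) then added and fluorescence read at ex 446/em 490 nm. Background-subtracted inhibition = (1−IFi/IFc)×100. Run in triplicate.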

Data set [2] is described as follows: Antioxidant activity assessed as AAPH free radical scavenging activity measured as trolox equivalent at 5 uM preincubated for 15 mins followed by AAPH addition measured every min for 90 mins by fluorescence assay. To be noted: 1.5 h. It counts as physicochemical. The procedure, abridged: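 ORAC-FL in 75 mM phosphate buffer pH 7.40. Sample plus fluorescein (150 nM final) pre-incubated 15 min at 37 °C, then AAPH added (12 mM final). Fluorescence read every minute for 90 min (ex 485/em 535 nm). Net AUC (blank-subtracted) converted to Trolox equivalents using a Trolox standard curve (1-8 µM). Samples tested at 1-10 µM, in duplicate, with at least three independent assays.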

Data set [3] addresses T1, Amyloid-beta precursor protein. Description: Inhibition of Cu2+-induced amyloid beta (1 to 42) (unknown origin) aggregation at 25 uM after 24 hrs by thioflavin-T fluorescence method. In a few lines:
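Aβ1-42 (25 µM final) mixed with Cu2+ (25 µM final) in HEPES (20 mM, pH 6.60, 150 mM NaCl), with or without compound (25 µM final), and incubated at 37 °C for 24 h. 5 µM ThT in glycine-NaOH pH 8.50 then added and fluorescence read at ex 446/em 490 nm. Percent inhibition calculated from background-subtracted signal. Run in triplicate.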

For data set [4], the target named is T2, Amine oxidase [flavin-containing] B (Homo sapiens, UniProt P27338).
T2 sequence (P27338 whole entry): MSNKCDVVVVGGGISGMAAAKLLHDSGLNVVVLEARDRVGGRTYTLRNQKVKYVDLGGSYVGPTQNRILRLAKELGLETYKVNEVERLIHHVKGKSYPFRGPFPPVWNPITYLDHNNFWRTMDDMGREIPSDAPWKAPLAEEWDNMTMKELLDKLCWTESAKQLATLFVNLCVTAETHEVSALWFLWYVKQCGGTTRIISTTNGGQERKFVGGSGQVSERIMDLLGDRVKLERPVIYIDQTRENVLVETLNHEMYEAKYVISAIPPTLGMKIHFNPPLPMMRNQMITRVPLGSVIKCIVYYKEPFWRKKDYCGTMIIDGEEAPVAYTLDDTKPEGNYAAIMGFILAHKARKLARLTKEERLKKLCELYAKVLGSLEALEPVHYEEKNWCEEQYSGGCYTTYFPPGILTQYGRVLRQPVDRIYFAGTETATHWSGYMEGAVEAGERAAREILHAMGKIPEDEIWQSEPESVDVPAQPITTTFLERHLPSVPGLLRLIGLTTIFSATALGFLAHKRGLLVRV
Put plainly: Inhibition of human recombinant MAO-B using kynuramine as substrate after 30 mins by fluorescence spectrophotometry.

Data set [5] addresses T3, Amine oxidase [flavin-containing] A (Homo sapiens, UniProt P21397).
T3 sequence (P21397 whole entry): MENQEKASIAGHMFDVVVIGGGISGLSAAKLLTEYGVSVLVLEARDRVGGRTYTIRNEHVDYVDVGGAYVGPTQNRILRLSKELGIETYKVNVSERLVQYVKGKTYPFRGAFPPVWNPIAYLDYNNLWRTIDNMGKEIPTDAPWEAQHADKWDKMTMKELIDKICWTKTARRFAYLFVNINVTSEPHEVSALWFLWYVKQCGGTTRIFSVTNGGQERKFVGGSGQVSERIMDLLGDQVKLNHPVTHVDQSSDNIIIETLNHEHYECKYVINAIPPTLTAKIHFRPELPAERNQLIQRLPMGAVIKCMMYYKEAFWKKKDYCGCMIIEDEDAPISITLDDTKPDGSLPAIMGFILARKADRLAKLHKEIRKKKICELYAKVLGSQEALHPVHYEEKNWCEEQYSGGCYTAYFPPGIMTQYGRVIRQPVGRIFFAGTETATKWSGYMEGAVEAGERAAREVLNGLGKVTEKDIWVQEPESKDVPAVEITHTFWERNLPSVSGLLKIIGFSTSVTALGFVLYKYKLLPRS
Put plainly: Inhibition of human recombinant MAO-A using kynuramine as substrate after 30 mins by fluorescence spectrophotometry.

Data set [6] has as its target T3, Amine oxidase [flavin-containing] A. Description: Inhibition of human recombinant MAO-A at 10 uM using kynuramine as substrate after 30 mins by fluorescence spectrophotometry. Particulars: 0.5 h; call rule not given here. The procedure, abridged: (§1)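 Recombinant human MAO-A or MAO-B (7.5 µg/mL) in 100 mM potassium phosphate with 20.2 mM KCl, pH 7.40. Kynuramine substrate at 45 µM (MAO-A) or 30 µM (MAO-B); DMSO below 4%. Incubated 37 °C for 30 min, stopped with 2N NaOH. 4-Hydroxyquinoline fluorescence read at ex 310/em 400 nm against a calibration curve. Single-concentration screen at 10 µM, in triplicate.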

Data set [7] can be described thus: Metal chelating activity assessed as compound-copper complex formation at 37.5 uM after 30 mins by UV-visual spectrometry. To be noted: 0.5 h. The format is physicochemical. In a few lines:
(§2)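 UV absorption spectra (200-600 nm) recorded for compound alone or with CuCl2, ZnCl2, AlCl3 or FeSO4 after 30 min incubation at room temperature.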

Data set [8] is described as follows: Permeability of the compound at 100 ug/ml after 18 hrs by PAMPA-BBB assay. (PAMPA measures passive passage across an artificial lipid membrane.)
Data set [9] is described as follows: Metal chelating activity assessed as compound-aluminium complex formation at 37.5 uM after 30 mins by UV-visual spectrometry. Particulars: 0.5 h. It counts as physicochemical. The procedure, abridged: as §2
Data set [10] can be described thus: Metal chelating activity assessed as compound-iron complex formation at 37.5 uM after 30 mins by UV-visual spectrometry. The format is physicochemical. To be noted: 0.5 h. In a few lines: as §2
Data set [11] is described as follows: Metal chelating activity assessed as compound-zinc complex formation at 37.5 uM after 30 mins by UV-visual spectrometry. Particulars: 0.5 h. The format is physicochemical. In a few lines: as §2
Data set [12] is described as follows: Metal chelating activity assessed as mole fraction of compound required to show 1:1 stoichiometry for Cu2+-compound complex at 37.5 uM after 30 mins by UV-visual spectrometry. The format is physicochemical. To be noted: 0.5 h. The procedure, abridged: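 Molar-ratio titration of compound in methanol (37.5 µM final) with CuCl2 (3.75-150 µM final). UV spectra corrected by subtracting CuCl2 and compound at matching concentrations. Absorbance at 498 or 488 nm plotted against mole fraction; stoichiometry taken from the intersection of the fitted lines.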

In data set [13] the target is T2, Amine oxidase [flavin-containing] B. Put plainly: Inhibition of human recombinant MAO-B at 10 uM using kynuramine as substrate after 30 mins by fluorescence spectrophotometry. To be noted: 0.5 h. The procedure, abridged:
as §1

The target in data set [14] is T1, Amyloid-beta precursor protein. Put plainly: Displacement of [125I]-2-[(4-Aminophenyl)methylene]-5-iodo-3(2H)-benzofuranone from amyloid beta (1 to 42) (unknown origin) after 3 hrs by gamma counting method.

T1 sequence (P05067 whole entry): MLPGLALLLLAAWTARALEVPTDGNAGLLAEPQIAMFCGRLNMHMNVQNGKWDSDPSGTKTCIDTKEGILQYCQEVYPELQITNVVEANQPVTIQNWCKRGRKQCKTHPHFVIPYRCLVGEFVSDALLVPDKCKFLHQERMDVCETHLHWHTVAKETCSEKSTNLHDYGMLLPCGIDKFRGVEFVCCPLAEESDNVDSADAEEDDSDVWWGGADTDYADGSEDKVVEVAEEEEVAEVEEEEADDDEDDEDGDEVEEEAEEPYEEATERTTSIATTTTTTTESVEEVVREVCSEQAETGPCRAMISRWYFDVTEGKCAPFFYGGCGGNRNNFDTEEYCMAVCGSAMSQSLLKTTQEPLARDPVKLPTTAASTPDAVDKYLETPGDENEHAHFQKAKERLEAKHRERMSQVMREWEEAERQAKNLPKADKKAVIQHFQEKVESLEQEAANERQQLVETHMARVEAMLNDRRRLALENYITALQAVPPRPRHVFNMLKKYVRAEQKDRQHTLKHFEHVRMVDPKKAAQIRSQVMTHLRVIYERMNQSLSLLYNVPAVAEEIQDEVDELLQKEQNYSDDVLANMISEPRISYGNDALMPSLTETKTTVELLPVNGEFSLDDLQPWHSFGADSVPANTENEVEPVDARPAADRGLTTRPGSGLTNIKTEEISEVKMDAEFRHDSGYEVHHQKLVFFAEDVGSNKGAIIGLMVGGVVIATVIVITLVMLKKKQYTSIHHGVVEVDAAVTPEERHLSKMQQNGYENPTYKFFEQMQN

On to `CCN(C)c1ccc(/C=C2\Oc3cc(O)cc(O)c3C2=O)cc1`, for which the Ratio IC50 in the data set filed under Homo sapiens is 0.035. In addition, the values for the inhibition in [1] and in [3] were 95.3% and 86.6%, respectively. Also, the Activity in [2] is on record as 1.97 equiv. Further, the IC50 (in general, the point on the concentration scale where inhibition reaches its midpoint) in [4] was 808 nM; in data set [5], 27.9 nM.
Consider `COc1cc(O)c2c(c1)O/C(=C\c1ccc(N3CCOCC3)cc1)C2=O`, for which the Ratio IC50 in the data set filed under Homo sapiens was above 6.67. The inhibition (as a rule, the change of the read-out against control, counted positive when it falls) came to 44.1% in [1] and 47.5% in data set [3]. The Activity in data set [2] came out at 1.66 equiv. Further, in data set [4], the IC50 worked out at 1500 nM. In data set [6], the inhibition at 10 µM amounted to 18.4%.
As to `O=C1/C(=C/c2ccc(N3CCCCC3)cc2)Oc2cc(O)cc(O)c21`, the Ratio IC50 in the data set filed under Homo sapiens was found to be 0.69. Besides, the Activity result is recorded as “Active” in data set [7]; 1.9 equiv in [2]; “Active” in data set [9]; “Not Active” in data set [10]; “Active” in data set [11]; 0.95 molar ratio in data set [12]. For the same molecule, the inhibition was found to be 99.2% in data set [1] and 84% in data set [3]. In addition, the Papp (usually the rate of passage across a membrane or cell layer, normalised by area and donor concentration) at 18 h, 100 ug/ml in data set [8] amounted to 6.68 ×10⁻⁶ cm/s. Also, the IC50 in data set [4] is 393 nM; in data set [5] it was 271 nM.
In the case of `CN(C)c1ccccc1/C=C1\Oc2cc(O)cc(O)c2C1=O`, the inhibition is 98.2% in data set [1] and 90.1% in data set [3]. Moreover, in data set [2], the Activity is recorded as 2.91 equiv. Further, the inhibition at 10 µM stood at 0.88% in data set [13] and 13.5% in data set [6].
`CN(C)c1ccc(/C=C2\Oc3ccc([125I])cc3C2=O)cc1`: in data set [14], the affinity corresponds to a Ki of 6.82 nM.
Turning to `CN(C)c1ccc(/C=C2\Oc3cc(N(C)C)cc(O)c3C2=O)cc1`, the inhibition in data set [1] turned out to be 22.3%; in [3] it was 71.6%. In data set [2], the Activity is recorded as 2.43 equiv. In addition, the inhibition at 10 µM turned out to be 13.5% in data set [13] and 16.8% in [6].
As for `O=C1/C(=C/c2ccc(N3CCCC3)cc2)Oc2cc(O)cc(O)c21`, the Ratio IC50 in the data set filed under Homo sapiens stood at 1.17. Moreover, the inhibition in data set [1] is 99.8%; in [3] it was 84.8%. Besides, in data set [2], the Activity is reported as 1.56 equiv. For the same molecule, the figures for the IC50 in [4] and in data set [5] were 391 nM and 457 nM, respectively.
Turning to `CCN(CC)c1ccc(/C=C2\Oc3cc(O)cc(O)c3C2=O)cc1`, the Ratio IC50 in the data set filed under Homo sapiens is 0.344. The results for the inhibition in data set [1] and in data set [3] were 91.7% and 88.9%, respectively. In addition, the Activity in [2] is on record as 2.04 equiv. The IC50 was determined as 334 nM in data set [4] and 115 nM in data set [5].
`CN1CCN(c2ccc(/C=C3\Oc4cc(O)cc(O)c4C3=O)cc2)CC1`: in the data set listed under Homo sapiens, the Ratio IC50 is above 0.926. Also, the inhibition in data set [1] came to 77.7%; in data set [3] it was 52%. The Activity in data set [2] was found to be 2.5 equiv. In [4], the 50% inhibitory concentration (IC50) turned out to be 10800 nM. For the same molecule, the inhibition at 10 µM in data set [6] amounted to 15.8%.
Take `O=C1/C(=C/c2ccc(N3CCOCC3)cc2)Oc2cc(O)cc(O)c21`: in the data set filed under Homo sapiens, the Ratio IC50 was 3.18. Besides, the inhibition in [1] came to 80.7%; in [3], 50.1%. The Activity in data set [2] was 2.5 equiv. In addition, the results for the IC50 in data set [4] and in [5] were 340 nM and 1080 nM, respectively.
Take `COc1cc(O)c2c(c1)O/C(=C\c1ccc(N(C)C)cc1)C2=O`: in the data set filed under Homo sapiens, the Ratio IC50 was above 14.2. For the same molecule, the figures for the inhibition in [1] and in data set [3] were 53.7% and 75.7%, respectively. Also, the Activity in data set [2] turned out to be 1.62 equiv. In addition, the IC50 in data set [4] worked out at 703 nM. Further, in data set [6], the inhibition at 10 µM was 20.7%.
Regarding `CN(C)c1ccc(CC2Oc3cc(O)cc(O)c3C2=O)cc1` (stereo not drawn), the inhibition in data set [1] amounted to 42.7%; in data set [3], 40.5%. In addition, the Activity in data set [2] is listed as 3.07 equiv. In addition, the figures for the inhibition at 10 µM in data set [13] and in data set [6] were 27.2% and 23.5%, respectively.
As to `COc1cc(O)c2c(c1)O/C(=C\c1ccc(N3CCCCC3)cc1)C2=O`, the Ratio IC50 in the data set listed under Homo sapiens was above 44.2. The Activity entry in data set [7] is recorded as “Active”; in data set [2], 1 equiv; in [9], “Active”; in data set [10] it was “Not Active”; in data set [11], “Active”; in [12], 1.11 molar ratio. The inhibition in [1] came out at 40.3%; in [3] it was 46%. The same molecule returned a Papp at 18 h, 100 ug/ml in data set [8] of 7.24 ×10⁻⁶ cm/s. For the same molecule, the concentration for half-maximal inhibition (IC50) in data set [4] was 226 nM. Also, the inhibition at 10 µM in data set [6] amounted to 18.3%.
`O=C1c2c(O)cc(O)cc2OC1Cc1ccc(N2CCOCC2)cc1` (stereo not drawn): the values for the inhibition in data set [1] and in data set [3] were 38% and 20.9%, respectively. Also, in [2], the Activity was 3.56 equiv. Besides, the inhibition at 10 µM worked out at 8.7% in [13] and 13.9% in data set [6].
Turning to `CN(C)c1ccc(/C=C2\Oc3cc(O)cc(O)c3C2=O)cc1`, the Ratio IC50 in the data set filed under Homo sapiens is 0.039. Moreover, the values for the inhibition in [1] and in [3] were 97.4% and 61.4%, respectively. The Activity in data set [2] was determined as 2.9 equiv. Further, the IC50 is 5940 nM in data set [4] and 233 nM in data set [5].
